# Compound activity deposited in PubChem by The Scripps Research Institute Molecular Screening Center.
# TAAR1 antag: human TAAR1 antagonism; Q96RJ0; CHO RD-HGA16 TAAR1, Fluo-8 calcium fluorescence, antagonist; inhibition, % at 3 µM; hit rate 1.5% among 360,000; AID 624466;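 active = inhibition above a per-plate cutoff, the mean inhibition of test compounds on that plate plus 3 SD, cut at about 49% in these data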;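 also: 0% = DMSO plus EC80 beta-PEA response and 100% = DMSO alone without agonist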
# Target sequence (Q96RJ0 whole entry, looked up): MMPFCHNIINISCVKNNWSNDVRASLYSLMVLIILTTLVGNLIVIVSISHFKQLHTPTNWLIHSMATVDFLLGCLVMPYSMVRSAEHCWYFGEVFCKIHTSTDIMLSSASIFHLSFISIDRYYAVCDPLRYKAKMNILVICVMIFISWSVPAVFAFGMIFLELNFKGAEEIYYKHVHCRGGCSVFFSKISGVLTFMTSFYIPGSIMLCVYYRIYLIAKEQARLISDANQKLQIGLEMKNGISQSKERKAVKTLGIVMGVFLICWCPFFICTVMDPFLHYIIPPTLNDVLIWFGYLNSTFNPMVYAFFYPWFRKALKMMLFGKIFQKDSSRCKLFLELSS
#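 Test system: CHO RD-HGA16 cells bearing hTAAR1 | Reagent: β-PEA, EC80 | Compound dosing: 3 µM, single point | Schedule: Dye loading 75 min at 37 °C, then 30 min room temperature | Signal: Calcium fluorescence with Fluo-8 | Evaluation: Percent inhibition of PEA-evoked calcium signal, max/basal emission ratio | Control set: DMSO-only wells and EC80 β-PEA-stimulated wells | Repeats: Singlicate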
# TAAR1 agonist: agonists of human TAAR1 | CHO RD-HGA16 TAAR1, Fluo-8 calcium fluorescence; vehicle wells 0%, saturating PEA agonist 100% | activation, % at 3 µM | hit rate 0.99% among 360,000 | AID 624467;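 active = activation above the mean activation of all test compounds in the run plus 3 SD, cut at about 38% in these data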
#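 System: CHO-derived RD-HGA16 cells with stable Gα16 and human TAAR1. Times: 17-24 h plating, Fluo-8 75 min 37 °C, 30 min RT. Measured by: calcium-sensitive Fluo-8 signal, excitation 470-495, emission 515-575 nm. Read-out basis: % activation relative to PEA EC100 response. Control set: DMSO and PEA EC100. Repeats: no replicates (n 1).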
# core dimer inh: HCV core protein dimerization inhibition; TR-FRET GST/Flag-core106 dimerization, 1536-well; inhibition, % at 5 µM; hit rate 0.33% among 300,000; AID 1899;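 active = inhibition above the mean of all tested compounds plus 3 SD, set per screening campaign, cut at about 45% in these data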
#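 Material: Tagged HCV core106 pair (GST and Flag) | Amount: GST-core106 13.5 nM, Flag-core106 17 nM | Medium: KF-containing HEPES buffer, pH 7.45, DTT, CHAPS, BSA | Reagent: Eu donor and XL665 acceptor anti-tag antibodies | Schedule: 4 h at 22.5 °C | Technique: Time-resolved FRET, ex 340 nm, em 617 and 671 nm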
# HCV NS3 hel inh: inhibitors of Hepatitis C virus NS3 helicase; inhibition, % at 10.9 µM; NS3 helicase DNA unwinding, Cy5 molecular beacon fluorescence; hit rate 0.56% among 290,000; AID 1800;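 active = inhibition above the mean of all tested compounds plus 3 SD, set per campaign, cut at about 35% in these data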;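 also: 0% = DMSO wells and 100% = thioflavine S control wells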
#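 assay system = NS3 helicase fragment of HCV | buffer or medium = MOPS pH 6.5, MgCl2, DTT, Tween20, BSA | timing = 60 min unwinding reaction at 25 °C after ATP addition | signal = Cy5 beacon fluorescence read at start and 1 h | read-out basis = % inhibition of unwinding | control set = low DMSO, high thioflavine S at 110 µM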
# rCAG binder: binds r(CAG) RNA repeats; r(CAG) RNA repeat, TO-PRO-1 dye displacement fluorescence; inhibition, % at 3 µM; hit rate 1.3% among 370,000;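 active = inhibition above the plate cutoff, the mean of all test compounds on that plate plus 3 SD, cut at about 35% in these data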;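 also: 0% = DMSO alone and 100% = 100 µM mitoxantrone as full dye displacement; higher means more dye released from RNA so lower well fluorescence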
# NS3 hel confirm: confirmation of Hepatitis C virus NS3 helicase inhibitors; shares compounds with HCV NS3 hel inh; NS3 helicase DNA unwinding, Cy5 molecular beacon fluorescence; inhibition, % at 10.9 µM; hit rate 31% among 1,600;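 active = inhibition above the mean of all tested compounds plus 3 SD, cutoff set per campaign, cut at about 36% in these data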
# FID counter trip: intercalator displacement, NS3 helicase counter-screen; hit rate 4% among 1,600; shares compounds with HCV NS3 hel inh; inhibition, % at 7.9 µM; DNA fluorescent intercalator displacement, fluorescence; in the data active = inhibition above about 37%;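 also: 0% = vehicle and 100% = reference compound; higher means more displacement of ethidium bromide from the DNA hairpin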
# Starred values were filed as active, the others as inactive; nt = no result given. Only some compounds are listed: those with a hit (about 3.7% of all), similar ones and a draw of the others.
SMILES,TAAR1 antag,TAAR1 agonist,core dimer inh,HCV NS3 hel inh,rCAG binder,NS3 hel confirm,FID counter trip
Cc1cccc(N2C(=O)NC(=O)/C(=C/c3ccc(-c4ccc(C(=O)O)c(Cl)c4)o3)C2=O)c1,nt,nt,0,37*,nt,-22,14
CCOc1ccccc1-n1c(O)c(C=Nc2ccc(N(CC)CC)cc2)c(=O)[nH]c1=O,16,4,0,54*,20,-7,-12
C[C@]12CC[C@H](O)CC1=CCC1C2CC[C@]2(C)C(=O)[C@H](Br)CC12 (stereo not given in full),59*,12,nt,nt,0,nt,nt
CCCCn1nnnc1C(C1CC1)N1CCC2(CC1)C(=O)NCN2c1ccccc1 (stereo not given),-12,1,nt,nt,2,nt,nt
COP(=O)(OC)OC=C(Cl)Cl,10,1,nt,nt,2,nt,nt
COc1ccc(N2CCN(Cc3nc4ccccc4[nH]3)CC2)cc1,-42,0,-15,38*,1,-11,-2
COc1cccc(N2C(=O)/C(=C/c3ccc(C)o3)C(=O)NC2=S)c1,2,2,9,36*,32,59*,-14
CC(C)n1c(=O)c(C=Nc2ccc(Cl)cc2)c(O)n(Cc2ccco2)c1=O,3,10,24,47*,11,nt,nt
CN1c2ccc(Br)cc2[C@H]2NCC[C@H]2[C@H]1CO,nt,nt,nt,nt,5,nt,nt
C[C@@H]1CN([C@H](C)CO)C(=O)CCCn2nncc2CO[C@H]1CN(C)C(=O)Oc1cccc2ccccc12,-7,1,nt,nt,4,nt,nt
Cn1cccc1/C=C1\C(=O)NC(=O)N(CCC2=CCCCC2)C1=O,14,1,nt,21,10,nt,nt
CCCc1cc(=O)oc2cc(OCC(=O)N3CCC(C(=O)O)(c4ccccc4)CC3)ccc12,1,1,2,49*,22,-24,-26
O=C1NC(=O)N(Cc2ccco2)C(=O)/C1=C/c1ccc(-c2cccc([N+](=O)[O-])c2)o1,nt,nt,16,39*,nt,66*,18
NC(Cc1ccccc1)c1csc(Nc2ccccn2)n1 (stereo not given),12,6,nt,nt,9,nt,nt
NC(Cc1ccc(F)cc1)c1csc(Nc2ccccn2)n1 (stereo not given),8,40*,nt,nt,12,nt,nt
CC(C)(C)C(=O)N1Cc2cc(N3CCOCC3)ccc2-n2nncc2C1,-10,2,nt,nt,0,nt,nt
C=CCOc1ccc(CC2C(=O)N(C)C(=O)N(C)C2=O)cc1,-4,1,85*,9,10,nt,nt
COC(=O)C1(N(C)c2ccccc2)CCN(Cc2ccccc2)CC1,nt,nt,nt,nt,0,nt,nt
COc1ccc2c(c1)CC1(CN2C)C(=O)NC(=O)N(CCc2ccccc2)C1=O (stereo not given),9,4,-2,16,10,nt,nt
Cc1ccnc(NC(=O)CCCc2ccc(N(CCCl)CCCl)cc2)n1,-29,4,nt,nt,6,nt,nt
CCOC(=O)CNC(=O)N1Cc2cc(Br)ccc2-n2nncc2C1,4,-1,nt,nt,2,nt,nt
O=C(c1ccccc1)c1cn(CC(=O)N2CCOCC2)c2ccccc12,-6,12,-4,57*,2,-7,3
CCCCc1nc(N2CCNCC2)c(C#N)c2c1CSC(C)(C)C2,17,40*,-5,-26,10,nt,nt
Cc1ccccc1CN1Cc2cnnn2-c2ccccc2C1C#N (stereo not given),16,2,nt,nt,2,nt,nt
O=C1NC(=O)N(Cc2ccc(F)cc2)C(=O)/C1=C\c1ccc(N2CCCC2)cc1,2,11,40,15,17,nt,nt
